Reference: ChEMBL document CHEMBL1137035, “New DNA binding ligands as a model of chromomycin A3” (Bioorg Med Chem Lett, 2004)

How the values were obtained:
Type in all cases: nucleic-acid assay
Nucleic Acid [1] = assay: Inhibitory concentration required to displace DNA-bound ethidium bromide molecules bound to CT12 (5''-CGTAGCGCTACG)2; NI denotes no inhibition
Method in brief: (§1)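 Ethidium bromide displacement at 25 °C: duplex DNA (1 μM) and ethidium bromide (1 μM) in 20 mM Tris–HCl, pH 8.0, containing 1 mM MgCl2. Ligand titrated from 0 to 10 μM. Fluorescence read at λex 546 nm, λem 590 nm. IC50 is the concentration displacing 50% of DNA-bound ethidium, expressed as the dimer complex except for Hoechst 33258.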

Nucleic Acid [2] = assay: Inhibitory concentration required to displace DNA-bound ethidium bromide molecules bound to CA12 (5''-CGCGAATTCGCG)2; NI denotes no inhibition; method in brief: as §1
Nucleic Acid [3] = assay: Inhibitory concentration required to displace DNA-bound ethidium bromide molecules bound to CT12 (5''-CGTAGCGCTACG)2; method in brief: as §1
Nucleic Acid [4] = assay: Inhibitory concentration required to displace DNA-bound ethidium bromide molecules bound to CA12 (5''-CGCGAATTCGCG)2; method in brief: as §1
Nucleic Acid [5] = assay: Inhibitory concentration required to displace one of two DNA-bound ethidium bromide molecules bound to CT12 (5''-CGTAGCGCTACG)2
Method in brief: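 Ethidium bromide displacement at 25 °C. CT12 duplex (1 μM) and ethidium bromide (1 μM) in 20 mM Tris–HCl, pH 8.0, with 1 mM MgCl2. Ligand titrated from 0 to 10 μM. Fluorescence read at λex 546 nm, λem 590 nm. IC50 is the concentration that displaces 50% of DNA-bound ethidium, expressed as dimer complex.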

SMILES | IC50 (Nucleic Acid [1]) | IC50 (Nucleic Acid [2]) | IC50 (Nucleic Acid [3]) [nM] | IC50 (Nucleic Acid [4]) [nM] | IC50 (Nucleic Acid [5]) [nM]
C[C@H]1CC(=O)c2c(cc3cc(O)cc(O)c3c2O)C1 | Not Active | Not Active | – | – | –
CCCCCC[C@@H]1C(=O)c2c(cc3cc(O)cc(O)c3c2O)C[C@H]1C | – | – | 3000 | 3000 | –
CCCCC/C=C1/C(=O)c2c(cc3cc(O)cc(O)c3c2O)C[C@H]1C | – | – | 2500 | 2500 | –
CCCCCC[C@H]1C(=O)c2c(cc3cc(O)cc(O)c3c2O)C[C@H]1C | – | – | 3000 | 2500 | –
CCCCCC(O)C1C(=O)c2c(cc3cc(O)cc(O)c3c2O)C[C@H]1C (stereo partly specified) | – | – | 6500 | 4500 | –
CCCCCCC1C(=O)c2c(cc3cc(O)cc(O)c3c2O)C[C@H]1C (stereo partly specified) | – | – | 3500 | 3000 | –
CO[C@@H]1[C@H](O)C[C@@H](O[C@@H]2C[C@H](Oc3cc4cc5c(c(O)c4c(O)c3C)C(=O)[C@@H](O[C@H]3C[C@@H](O[C@H]4C[C@@H](O[C@H]6C[C@](C)(O)[C@@H](OC(C)=O)[C@H](C)O6)[C@H](O)[C@@H](C)O4)[C@H](O)[C@@H](C)O3)[C@H]([C@H](OC)C(=O)[C@@H](O)[C@@H](C)O)C5)O[C@H](C)[C@@H]2OC(C)=O)O[C@@H]1C [CHROMOMYCIN A3] | – | – | – | 9000 | 3000
CN1CCN(c2ccc3[nH]c(-c4ccc5[nH]c(-c6ccc(O)cc6)nc5c4)nc3c2)CC1 [HOECHST 33258] | – | – | > 20000 | 1000 | –
